Active and inactive are the calls of the source. The calls are words filed in the database; no cut-off is given here.

Data on eight compounds can be found in ChEMBL document CHEMBL1142437, “Constrained analogues of procaine as novel small molecule inhibitors of DNA methyltransferase-1” (J Med Chem, 2008).

In the first assay the target is DNA (cytosine-5)-methyltransferase 1 (Homo sapiens) (UniProt P26358). Nature of the assay: Inhibition of human recombinant DNMT1 expressed in Sf9 cells.
Sequence of DNA (cytosine-5)-methyltransferase 1 (Homo sapiens) (P26358 whole entry): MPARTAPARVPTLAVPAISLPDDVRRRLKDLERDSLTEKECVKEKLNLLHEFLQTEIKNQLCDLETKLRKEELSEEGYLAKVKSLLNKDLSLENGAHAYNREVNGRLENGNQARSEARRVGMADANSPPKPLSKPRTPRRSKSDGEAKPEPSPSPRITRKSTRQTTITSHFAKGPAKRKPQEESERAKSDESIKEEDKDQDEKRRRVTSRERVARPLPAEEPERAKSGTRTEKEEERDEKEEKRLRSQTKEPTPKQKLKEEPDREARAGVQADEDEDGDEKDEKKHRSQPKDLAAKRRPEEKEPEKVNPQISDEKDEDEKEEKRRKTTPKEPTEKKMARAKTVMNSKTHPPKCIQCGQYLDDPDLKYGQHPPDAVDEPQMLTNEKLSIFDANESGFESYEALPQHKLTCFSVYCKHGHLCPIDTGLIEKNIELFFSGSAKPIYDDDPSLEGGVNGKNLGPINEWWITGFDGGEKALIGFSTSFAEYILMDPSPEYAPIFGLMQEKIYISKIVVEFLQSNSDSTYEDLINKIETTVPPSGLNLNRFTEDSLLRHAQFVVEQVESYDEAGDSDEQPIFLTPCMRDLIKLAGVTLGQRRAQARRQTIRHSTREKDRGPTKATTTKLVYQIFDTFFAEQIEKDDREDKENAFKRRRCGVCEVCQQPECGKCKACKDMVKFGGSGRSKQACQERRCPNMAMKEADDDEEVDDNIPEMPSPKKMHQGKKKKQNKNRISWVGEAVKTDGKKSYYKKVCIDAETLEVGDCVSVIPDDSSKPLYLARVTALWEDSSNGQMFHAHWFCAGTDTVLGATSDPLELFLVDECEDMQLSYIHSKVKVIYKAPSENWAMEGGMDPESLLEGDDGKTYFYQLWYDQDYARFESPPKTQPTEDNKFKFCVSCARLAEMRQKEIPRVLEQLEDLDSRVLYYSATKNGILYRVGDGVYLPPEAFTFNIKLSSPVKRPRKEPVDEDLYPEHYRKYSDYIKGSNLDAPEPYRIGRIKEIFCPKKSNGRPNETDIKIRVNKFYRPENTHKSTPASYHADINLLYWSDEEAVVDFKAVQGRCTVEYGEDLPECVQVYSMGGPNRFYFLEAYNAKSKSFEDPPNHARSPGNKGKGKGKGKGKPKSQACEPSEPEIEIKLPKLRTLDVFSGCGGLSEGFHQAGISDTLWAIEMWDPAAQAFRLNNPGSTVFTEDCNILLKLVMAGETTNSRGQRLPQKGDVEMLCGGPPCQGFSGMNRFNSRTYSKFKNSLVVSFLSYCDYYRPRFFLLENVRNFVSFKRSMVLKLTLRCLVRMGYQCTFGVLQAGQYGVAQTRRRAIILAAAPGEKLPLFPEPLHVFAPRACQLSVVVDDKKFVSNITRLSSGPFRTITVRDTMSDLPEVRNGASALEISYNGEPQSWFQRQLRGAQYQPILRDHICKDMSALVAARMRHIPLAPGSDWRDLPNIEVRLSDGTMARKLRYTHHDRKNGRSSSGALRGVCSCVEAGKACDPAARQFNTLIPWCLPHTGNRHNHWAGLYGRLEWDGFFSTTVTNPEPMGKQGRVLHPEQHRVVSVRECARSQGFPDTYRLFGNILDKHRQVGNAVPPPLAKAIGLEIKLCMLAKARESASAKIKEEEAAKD
On to `CCN(CC)C[C@@H]1COC(c2ccc([N+](=O)[O-])cc2)=N1`, for which the outcome was Active.
Still for that read-out and setting: the value for `O=[N+]([O-])c1ccc(C2=N[C@@H](CN3CCCC3)CO2)cc1` was “Active”; that for `O=[N+]([O-])c1ccc(C2=N[C@H](CN3CCCC3)CO2)cc1` was “Active”; that for `O=[N+]([O-])c1ccc(C2=NC[C@H](CN3CCCC3)O2)cc1` was “Active”.
The same measure, in the same setting: the value for `CCN(CC)C[C@H]1COC(c2ccc([N+](=O)[O-])cc2)=N1` was “Active”; that for `CCN(CC)C[C@H]1CN=C(c2ccc([N+](=O)[O-])cc2)O1` was “Active”.
On the same count and under the same terms, as for `CCN(CC)C[C@@H]1CN=C(c2ccc([N+](=O)[O-])cc2)O1`, the entry is “Active”.

The subject of a further assay is HL-60. Nature of the assay: Induction of chromosomal satellite repeats demethylation in human HL60 cells at 0.5 mM after 72 hrs. The class given is functional, cell-based. Put shortly: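 HL60 human myeloid leukemia cells exposed 72 h to 0.5 mM drug in DMSO, DMSO (1%) as control. Methylation of chromosomal satellite repeats (C1S2) assessed by COBRA assay on genomic DNA.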
In the case of `CCN(CC)CCOC(=O)c1ccc(N)cc1`, the outcome was Active.
The same measure, in the same setting: the value for `O=[N+]([O-])c1ccc(C2=NC[C@H](CN3CCCC3)O2)cc1` was “Active”.
